Screens deposited in PubChem by several laboratories.
An excerpt weighted towards active compounds, which were near 1.6% of everything screened.
NR2E3 ag-1 = activates human photoreceptor nuclear receptor NR2E3; Q9Y5X4; GST-NR2E3/biotin-RetCOR TR-FRET, 1536-well; inhibition of corepressor binding, % at 4.78 µM; 320,000 compounds, 0.12% hits; AID 2300;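 active = percent inhibition above the cutoff of mean plus 3 SD of all tested compounds, set per screening campaign, cut at about 20% in these data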;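 note: 0% = DMSO wells and 100% = biotin wells as full block of FRET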
Target sequence (Q9Y5X4 whole entry, looked up): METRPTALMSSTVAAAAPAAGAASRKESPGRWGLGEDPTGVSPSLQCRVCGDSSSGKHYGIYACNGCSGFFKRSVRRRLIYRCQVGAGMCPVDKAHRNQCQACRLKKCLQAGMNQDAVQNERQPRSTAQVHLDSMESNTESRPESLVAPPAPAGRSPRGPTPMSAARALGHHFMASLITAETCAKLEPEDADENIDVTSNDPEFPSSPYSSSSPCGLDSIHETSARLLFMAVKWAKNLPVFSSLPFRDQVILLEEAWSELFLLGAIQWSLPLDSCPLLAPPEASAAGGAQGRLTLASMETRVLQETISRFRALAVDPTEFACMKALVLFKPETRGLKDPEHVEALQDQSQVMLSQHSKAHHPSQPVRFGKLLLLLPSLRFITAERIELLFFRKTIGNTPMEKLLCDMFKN
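Material: NR2E3–RetCOR corepressor complex / Incubation: Compound–protein incubation for 5 h at 4 °C / Dosing: compound at 4.8 µM, single dose / Detection: time-resolved FRET / Benchmarks: high control biotin, low control 0.6% DMSO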
VLA-4 inh = inhibition in a human VLA-4 binding assay | P13612 | VLA-4 expressing cells, ligand binding flow cytometry | inhibition, % (about 7 µM as worked out from the volumes in the protocol) | 330,000 compounds, 0.2% hits | AID 2557; in the data active = inhibition above about 50%
Rev-erbA mod = modulators of human Rev-erb alpha DNA binding; P20393; Rev-erbα–FITC-DNA binding, fluorescence polarization, 90 min; activity, % at 10 µM; 370,000 compounds, 0.79% hits;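 active = activity above about 14%, limit read from the data; passing the limit was not always enough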;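 note: 0% = DMSO wells with 35 nM protein and 100% = DMSO wells with 750 nM protein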
NR2E3 ag-2 = activates human NR2E3 receptor; Q9Y5X4; AID 602229; CHO-S Gal4-NCOR/VP16-NR2E3 two-hybrid, luciferase; inhibition of corepressor binding, % at 3.98 µM; 360,000 compounds, 0.35% hits;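 active = inhibition above the mean of all tested compounds plus 3 SD, cut at about 70% in these data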;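 note: 0% = DMSO with NR2E3 transfected cells and 100% = cells lacking NR2E3 construct; higher means lower luciferase signal from less NR2E3 corepressor binding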
PG9 binder = small molecules binding HIV-1 gp120 antibody PG9; TR-FRET gp120-PG9 antibody binding; inhibition, % at 6.7 µM; 360,000 compounds, 0.43% hits; AID 624416; in the data active = inhibition above about 8.5%
NR2E3 ag confirm = confirmation of human NR2E3 agonists; CHO-S mammalian two-hybrid NR2E3-NCOR, luciferase luminescence; 2,300 compounds, 51% hits; shares compounds with NR2E3 ag-2; inhibition, % at 3.98 µM;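 active = average inhibition above a cutoff equal to the mean inhibition of all tested compounds plus one SD, cut at about 70% in these data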;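 note: 0% = DMSO in NR2E3 cells and 100% = DMSO in cells lacking NR2E3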
GAL4-VP16 luc = reduces GAL4-VP16 reporter signal in NR2E3 counterscreen; CHO-S GAL4-VP16 luciferase reporter, luminescence; 2,300 compounds, 29% hits; shares compounds with NR2E3 ag-2; inhibition, % at 3.98 µM;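 active = mean inhibition above a cutoff equal to the average over all tested compounds plus one standard deviation, cut at about 70% in these data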;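 note: luciferase from a UAS reporter driven by GAL4-VP16 transactivation; 0% = DMSO with VP16-transfected cells and 100% = DMSO with cells lacking VP16; higher means less reporter light so more repression of VP16 activity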
* marks the source's active call; other numbers are inactive results.

Cc1cc(C(=O)CSc2nnc3ccccn23)c(C)n1-c1ccccc1 was read as NR2E3 ag-1 -1, VLA-4 inh 15, Rev-erbA mod -1, NR2E3 ag-2 62, PG9 binder 1, NR2E3 ag confirm 98* and GAL4-VP16 luc -74.
Screening Cc1cc(Br)c(S(=O)(=O)NCc2ccncc2)cc1C returned NR2E3 ag-1 2, VLA-4 inh 3, Rev-erbA mod 3, NR2E3 ag-2 82*, PG9 binder -3, NR2E3 ag confirm 70* and GAL4-VP16 luc 66.
Screening CCc1ccccc1Nc1ncnc2ccccc12 returned NR2E3 ag-1 -1, VLA-4 inh -23, Rev-erbA mod -7, NR2E3 ag-2 -13 and PG9 binder -3.
COc1ccc(Cc2nnc(NC(=O)c3ccc(OC)c(OC)c3)s2)cc1 was read as NR2E3 ag-1 4, VLA-4 inh 9, Rev-erbA mod 3, NR2E3 ag-2 11 and PG9 binder 8.
For O=C(CSc1nnc(Cn2nnc3ccccc32)o1)N(Cc1ccc(Cl)cc1)c1ccccc1 the results were NR2E3 ag-1 5, VLA-4 inh 0, Rev-erbA mod -1, NR2E3 ag-2 81*, PG9 binder -3, NR2E3 ag confirm 94* and GAL4-VP16 luc 81*.
For OC(c1ccccc1)(c1ccccc1)C1CCN(CCCNc2ccc(Cl)cc2Cl)CC1 the results were Rev-erbA mod 5.
For O=C(Nc1ccccc1Cc1ccccc1)c1ccccc1NS(=O)(=O)c1ccc(Cl)s1 the results were NR2E3 ag-1 2, VLA-4 inh 7, Rev-erbA mod -1, NR2E3 ag-2 98*, PG9 binder 0, NR2E3 ag confirm 98* and GAL4-VP16 luc 86*.
Screening Cc1cc2c(c(SCC(=O)Nc3ccc(C)c(C)c3)n1)C(=O)OC2 returned NR2E3 ag-1 5, VLA-4 inh -15, Rev-erbA mod 7, NR2E3 ag-2 2 and PG9 binder 0.
Screening CC(C)CC(=O)NC(=S)Nc1ccc(N2CCN(C(=O)c3cccs3)CC2)cc1 returned NR2E3 ag-1 0, VLA-4 inh 7, Rev-erbA mod 2, NR2E3 ag-2 65, PG9 binder -1, NR2E3 ag confirm 85* and GAL4-VP16 luc 68.
For Cc1cc2c(Nc3ccccc3)ncnc2s1 the results were NR2E3 ag-1 2, VLA-4 inh -4, Rev-erbA mod -4, NR2E3 ag-2 -12 and PG9 binder -1.
Screening CCc1cccc(CC)c1NC(=S)NCCc1c(C)[nH]c2ccc(C)cc12 returned NR2E3 ag-1 4, VLA-4 inh -9, Rev-erbA mod -5, NR2E3 ag-2 71*, PG9 binder -1, NR2E3 ag confirm 19 and GAL4-VP16 luc 6.
For COP(=O)(O)C[C@@H]1CCc2cc(C)cc([C@H](CC(C)C)NC(=O)OCc3ccccc3)c2O1 the results were Rev-erbA mod 1.
`Cc1cccc(-c2nc(CSCC(=O)N3CCN(c4ccccn4)CC3)c(C)o2)c1` gave NR2E3 ag-1 -2, VLA-4 inh -11, Rev-erbA mod -6, NR2E3 ag-2 78*, PG9 binder 2, NR2E3 ag confirm 81* and GAL4-VP16 luc 56.
For Oc1[nH]c2ccccc2c1N=NC(=S)N1CCOCC1 the results were NR2E3 ag-1 -5, VLA-4 inh 12, NR2E3 ag-2 101*, NR2E3 ag confirm 75* and GAL4-VP16 luc 38.
Cc1cc(C)cc(NC(=O)O[C@@H]2CC[C@@]34CCCN3C(=O)CCC[C@H]4C2)c1 was read as Rev-erbA mod -3.
CN(Cc1ccc(F)cc1)C(=O)c1cc(COc2ccc(-n3cncn3)cc2)on1 was read as VLA-4 inh 0, Rev-erbA mod -5, NR2E3 ag-2 73*, PG9 binder 0, NR2E3 ag confirm 61 and GAL4-VP16 luc 63.
CCCOc1ccc(F)cc1-c1cc(C(=O)NCc2ccc(C(F)(F)F)cc2)[nH]n1 was read as NR2E3 ag-2 52, NR2E3 ag confirm 6 and GAL4-VP16 luc 17.
Screening S=C(Nc1ccc(Cl)cc1)OC1CCC12CCC(c1ccccc1)CC2 (centres undefined) returned Rev-erbA mod -1.
For CCC(NC(=O)c1ccc2nc(Cc3ccc(OC)cc3)oc2c1)c1ccncc1 (centres undefined) the results were NR2E3 ag-1 -3, VLA-4 inh 3, Rev-erbA mod -7, NR2E3 ag-2 67, PG9 binder 0, NR2E3 ag confirm 83* and GAL4-VP16 luc 61.
For COc1ccc(NC(=O)C2Cc3c(-c4cccc(F)c4)ccnc3O2)cc1OC (centres undefined) the results were Rev-erbA mod 0, NR2E3 ag-2 73*, PG9 binder 0, NR2E3 ag confirm 67 and GAL4-VP16 luc 58.
For Cc1cc(Nc2cccc(F)c2)nc(NCc2ccccc2)n1 the results were NR2E3 ag-1 -1, VLA-4 inh 1, Rev-erbA mod 7, NR2E3 ag-2 83*, PG9 binder 1, NR2E3 ag confirm 92* and GAL4-VP16 luc 67.
`O=[N+]([O-])c1ccc(N2CCN(C(=S)NCc3ccc(Cl)cc3)CC2)cc1` gave NR2E3 ag-1 1, VLA-4 inh 0, Rev-erbA mod -1, NR2E3 ag-2 54, PG9 binder 0, NR2E3 ag confirm 91* and GAL4-VP16 luc 69.
Screening Cc1ccc(-c2nc3c4ccccc4ccn3c2Cc2cccc(F)c2)cc1 returned Rev-erbA mod 11 and PG9 binder 0.
Screening CNc1nc(SCC(=O)Nc2ccc(Cl)c(Cl)c2)nc(N2CCOCC2)n1 returned NR2E3 ag-1 3, VLA-4 inh 4, Rev-erbA mod -5, NR2E3 ag-2 -34 and PG9 binder 0.
Screening Cc1nc2ccc(C(=O)N3CCN(C(=O)C(Cl)Cl)CC3)cc2n1C1CCCC1 returned Rev-erbA mod -2.
`CCOC(=O)[C@]12CCCCC/C=C\1N(CCc1ccc(Cl)cc1)C(=O)[C@H]2CC(=O)N1CCN(C(=O)c2ccco2)CC1` gave Rev-erbA mod -5.
CC(C)N1CCN(Cc2ccsc2)CC1CCO (centres undefined) was read as NR2E3 ag-1 -1, VLA-4 inh 11, Rev-erbA mod -2, NR2E3 ag-2 -20 and PG9 binder 0.
CN(C)c1ccc(C=c2c3ccccc3n3c2cc(-c2ccccc2)[n+]3C)cc1 was read as Rev-erbA mod -15, NR2E3 ag-2 80*, PG9 binder -16, NR2E3 ag confirm 93* and GAL4-VP16 luc 68.
